Test results taken from ChEMBL document CHEMBL1123615, “1,3-Dialkyl-4-(iminoarylmethyl)-1H-pyrazol-5-ols. A series of novel potential antipsychotic agents” (J Med Chem, 1987).

What was measured:
D(2) dopamine receptor = D(2) dopamine receptor (Rattus norvegicus, UniProt P61169); test: In vitro binding affinity against Dopamine receptor D2 by displacement of [3H]haloperidol from rat striatal membranes.; type: cell membranes, Membrane
Mus musculus [1] = test: Inhibition of locomotor activity (LMA) and motor coordination in mice by intraperitoneal administration.; type: functional; details: ip
Method in brief: (§1)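 Mice scored for inhibition of spontaneous locomotor activity and for ataxia (impaired motor coordination). Nine mice per dose; ED50 derived from at least three doses.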

Mus musculus [2] = test: Inhibition of ataxia in mice by intraperitoneal administration.; type: functional; details: ip; method in brief: as §1

D(2) dopamine receptor, sequence (P61169 whole entry): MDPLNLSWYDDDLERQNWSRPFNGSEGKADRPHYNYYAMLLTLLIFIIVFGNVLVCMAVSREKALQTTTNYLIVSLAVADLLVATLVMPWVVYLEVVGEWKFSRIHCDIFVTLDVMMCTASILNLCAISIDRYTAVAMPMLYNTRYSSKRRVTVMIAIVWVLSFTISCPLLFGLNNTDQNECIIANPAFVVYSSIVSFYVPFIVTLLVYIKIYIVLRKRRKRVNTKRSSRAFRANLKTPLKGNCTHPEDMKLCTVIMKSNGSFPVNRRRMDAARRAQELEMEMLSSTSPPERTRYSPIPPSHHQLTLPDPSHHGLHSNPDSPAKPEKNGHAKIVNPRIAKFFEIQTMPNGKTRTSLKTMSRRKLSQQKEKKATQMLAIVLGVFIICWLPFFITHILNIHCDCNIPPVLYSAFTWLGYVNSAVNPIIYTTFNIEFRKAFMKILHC

IC50 (D(2) dopamine receptor)	Compound	ED50 (Mus musculus [1])	ED50 (Mus musculus [2])
> 10 µM	CCn1[nH]c(C)c(C(=N)c2ccccc2)c1=O	11.8 mg/kg	21.5 mg/kg
–	Cc1[nH]n(C)c(=O)c1C(=N)c1ccc(Cl)cc1	18.9 mg/kg	> 56 mg/kg
> 10 µM	Cc1[nH]n(C)c(=O)c1C(=N)c1cccc(F)c1	35.6 mg/kg	63.6 mg/kg
–	Cc1[nH]n(C)c(=O)c1C(=N)c1ccc(N)cc1	> 100 mg/kg	> 100 mg/kg
–	C/N=C(/c1cccc(Cl)c1)c1c(C)[nH]n(C)c1=O	50.5 mg/kg	73.1 mg/kg
> 1 µM	CC(=O)/N=C(\c1cccc(Cl)c1)c1c(C)[nH]n(C)c1=O	25.1 mg/kg	> 100 mg/kg
–	Cc1[nH]n(C)c(=O)c1C(=N)c1ccc([N+](=O)[O-])cc1	> 90 mg/kg	> 90 mg/kg
> 10 µM	Cc1[nH]n(C(C)C)c(=O)c1C(=N)c1cccc(Cl)c1	25 mg/kg	> 30 mg/kg
–	Cc1[nH]n(C)c(=O)c1C(=N)c1cc(Cl)cc(Cl)c1	34.9 mg/kg	> 100 mg/kg
–	CCCCn1[nH]c(C)c(C(=N)c2cccc(Cl)c2)c1=O	88.3 mg/kg	62.5 mg/kg
> 10 µM	CCCn1[nH]c(C)c(C(=N)c2cccc(Cl)c2)c1=O	21.5 mg/kg	> 30 mg/kg
–	CCCn1[nH]c(C)c(C(=N)c2ccccc2)c1=O	11.6 mg/kg	25.2 mg/kg
–	Cn1[nH]cc(C(=N)c2cccc(Cl)c2)c1=O	47.8 mg/kg	> 100 mg/kg
–	Cc1cccc(C(=N)c2c(C)[nH]n(C)c2=O)c1	33.1 mg/kg	79.3 mg/kg
–	Cc1[nH]n(C)c(=O)c1C(=N)c1ccco1	33.6 mg/kg	> 100 mg/kg
> 1 µM	Cc1[nH]n(C)c(=O)c1/C(=N/C(=O)C(Cl)Cl)c1cccc(Cl)c1	35.5 mg/kg	> 100 mg/kg
–	Cc1[nH]n(C)c(=O)c1C(=N)c1cccs1	40.5 mg/kg	> 90 mg/kg
–	COc1ccccc1C(=N)c1c(C)[nH]n(C)c1=O	46.6 mg/kg	87.9 mg/kg
